Four compounds from ChEMBL document CHEMBL3102827, “Permeability and conjugative metabolism of flaxseed lignans by Caco-2 human intestinal cells” (J Nat Prod, 2014) can be followed below.

Some results are limits rather than exact numbers.

Data set [1] is described as follows: Stability in HBSS after 48 hrs. In kind it is physicochemical. The note with it: read-out: Stability. Summed up: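 Lignans kept in test medium in wells without cells for up to 48 h. Remaining compound was measured to judge stability.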
Data set [2] in a line: Drug metabolism in human Caco2 cells assessed as compound glucuronidation/sulfation at 100 uM after 48 hrs by HPLC analysis. In kind it is ADME, cell-based. The note with it: Caco-2 cells, read-out: Drug metabolism. The essentials:
(§1)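 Caco-2 grown 21 days in 24-well plates, washed with HBSS/HEPES pH 7.4, then given 100 μM lignan in DMEM in triplicate at 37 °C. Supernatant and cells taken at 0, 2, 4, 6, 12, 24 and 48 h. Samples hydrolysed with H. pomatia β-glucuronidase/sulfatase H-5 (0.66 mg in 0.1 M acetate pH 5.0, 37 °C, 2 h), acetonitrile-precipitated and analysed by HPLC. Conjugate = total minus free, relative to a zero-time control.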

Data set [3] concerns Caco-2. As to the kind of experiment: (§2) Apparent permeability across basolateral to apical side in human Caco2 cells after 2 hrs by HPLC analysis. Conditions: caco-2, 2 h, BLD = below limit of detection; call rule not given here. Type of data set: ADME, cell-based. Summed up:
(§3)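 Caco-2 (passages 41−54, DMEM/10% FBS/1% NEAA) grown 21 days on polyester Transwells (0.4 μm pore). Cells washed with HBSS/10 mM HEPES pH 7.4 and equilibrated 30 min at 37 °C; lignan at 100 μM added to apical or basolateral side, 2 h at 37 °C. Both compartments sampled and quantified by HPLC. Papp = (dQ/dt)/(Am·C0). Integrity checked by TEER and Lucifer yellow. Transport linear to 2 h.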
(Caco-2 monolayers are a common model of the intestinal barrier.)

The test system of data set [4] is Caco-2. Briefly: (§4) Apparent permeability across apical to basolateral side in human Caco2 cells after 2 hrs by HPLC analysis. Type of data set: ADME, cell-based. The note with it: caco-2, 2 h, BLD = below limit of detection. The essentials: as §3
A short description of data set [5]: Activity at Helix pomatia beta-glucuronidase/sulfatase type H-5 in compound-treated human Caco2 cell lysate assessed as formation of glucuronidase/sulfatase-sensitive conjugates at 100 uM after 12 hrs by HPLC analysis. Conditions: caco-2, 12 h. Type of data set: ADME, cell-based. The essentials:
as §1

Data set [6] can be described thus: Efflux ratio of permeability from basolateral to apical side over apical to basolateral side in human Caco2 cells after 2 hrs by HPLC analysis. Type of data set: ADME, cell-based. Conditions: Caco-2. Summed up: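 Efflux ratio taken as Papp B→A over Papp A→B. Papp comes from 2 h bidirectional transport of 100 μM lignan across 21-day Caco-2 monolayers on Transwells in HBSS/10 mM HEPES pH 7.4 at 37 °C, with HPLC quantitation of both compartments. TEER and Lucifer yellow used to confirm monolayer integrity.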

A short description of data set [7]: as §2. In kind it is ADME, cell-based, Caco-2. Conditions: Caco-2. The essentials: as §3
Data set [8] in a line: as §4. In kind it is ADME, cell-based, Caco-2. Conditions: Caco-2. Summed up:
as §3

Turning to `COc1cc(C[C@@H](CO[C@@H]2O[C@H](CO)[C@@H](O)[C@H](O)[C@H]2O)[C@H](CO[C@@H]2O[C@H](CO)[C@@H](O)[C@H](O)[C@H]2O)Cc2ccc(O)c(OC)c2)ccc1O`, the remaining at 48 h in data set [1] is > 95%. For the same compound, in data set [2], the metabolised at 48 h, 100 µM was < 3%. Further, the Papp result in the data set on Caco-2 [3] and with Caco-2 [4] was “BLD” in each case.

In general, efflux ratio refers to a quotient of directional permeabilities that is used to spot active efflux. As usually defined, the Papp B→A is how fast a substance crosses the layer from the basolateral side. The Papp A→B is how fast a substance crosses the layer from the apical side. As for `O=C1OC[C@H](Cc2cccc(O)c2)[C@H]1Cc1cccc(O)c1` (relative stereo) [ENTEROLACTONE], in data set [1], the remaining at 48 h is > 95%. Further, in data set [5], the Drug metabolism result is “Active”. Further, the efflux ratio at 2 h in data set [6] was found to be 0.8. For the same compound, the Papp B→A at 2 h in data set [7] is 10.6 ×10⁻⁶ cm/s. The Papp A→B at 2 h in data set [8] came to 13.7 ×10⁻⁶ cm/s.

For `COc1cc(C[C@@H](CO)[C@H](CO)Cc2ccc(O)c(OC)c2)ccc1O` [(+)-SECOISOLARICIRESINOL], in data set [1], the remaining at 48 h is > 95%. The efflux ratio at 2 h in data set [6] came to 1.2. Also, the Papp B→A at 2 h in data set [7] was 9.5 ×10⁻⁶ cm/s. Also, in data set [8], the Papp A→B at 2 h was 8 ×10⁻⁶ cm/s.

`OC[C@H](Cc1cccc(O)c1)[C@H](CO)Cc1cccc(O)c1` [ENTERODIOL]: the remaining at 48 h in data set [1] is > 95%. Moreover, the efflux ratio at 2 h in data set [6] was determined as 1.2. In data set [7], the basolateral-to-apical permeability (Papp B→A) at 2 h amounted to 8.9 ×10⁻⁶ cm/s. Moreover, the Papp A→B at 2 h in data set [8] stood at 7.7 ×10⁻⁶ cm/s.
